Results from different studies.
Protocols differ between the studies behind these lines.
Target: RAC-gamma serine/threonine-protein kinase (AKT3, Homo sapiens, UniProt Q9Y243)

Compound	observed	mode	method	tested at	endpoint	result
CC(C)(C)c1cc(C=C(C#N)C#N)cc(Br)c1O	enzyme activity	inhibitor		0.5 µM	remaining activity	111%
Cn1cc(-c2cc(F)cc(N3CCn4c(cc5c4CCCC5)C3=O)c2CO)cc(Nc2ccc(N3CCN(C4COC4)CC3)cn2)c1=O	enzyme activity	inhibitor		0.1 µM	inhibition	5%
COc1ncccc1-c1cnn2ccc(N3CCN(C(=O)OC(C)C)CC3)nc12	binding		competition with immobilised ligand	1 µM	remaining binding	100%
O=c1[nH]c2ccccc2n1C1CCN(Cc2ccc(-c3[nH]c4cc5ncnc5cc4nc3-c3ccccc3)cc2)CC1	cell-free assay			0.5 µM	remaining signal	103%
Nc1ncc(-c2nc(N3CCOCC3)nc(N3CCOCC3)n2)c(C(F)F)n1	binding		competition with immobilised ligand	10 µM	remaining binding	59%
N#CC1(c2ccccn2)CCN(Cc2cc(C(=O)O)c(=O)n3ccccc23)CC1	cell-free assay		competition with immobilised ligand	1 µM	remaining binding	100%
Cc1nn(C)cc1-c1nc2c(N3CCN(Cc4ccc(Cl)cc4)CC3)c(Cl)cnc2[nH]1	binding		competition with immobilised ligand	1 µM	remaining binding	100%
COc1cc(Nc2ncc(F)c(Nc3ccc4c(n3)NC(=O)C(C)(C)O4)n2)cc(OC)c1OC	binding		competition with immobilised ligand	10 µM	inhibition	0%
Cn1cc(-c2cccc(N3CCc4c(sc5c4CC(C)(C)C5)C3=O)c2CO)cc(Nc2ccncn2)c1=O	enzyme activity	inhibitor		1 µM	inhibition	6%
Cn1cncc1[C@](O)(COc1ccc(C#N)cc1-c1ccc(OC(F)(F)F)cc1)c1ccc(C#N)cc1	cell-free assay		competition with immobilised ligand	1 µM	remaining binding	100%
